The values that follow come from ChEMBL document CHEMBL5500351, “Active site-directed probes targeting dipeptidyl peptidases 8 and 9” (Eur J Med Chem, 2024).

Molecules are shown by their SMILES.

One experiment deals with Dipeptidyl peptidase 4 (Homo sapiens, UniProt P27487). Nature of the experiment: Inhibition of human DPP4. An outline of the steps:
(§1)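 IC50 reported as the mean ± standard deviation of three independent determinations against each protease.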

For another experiment, the target named is Dipeptidyl peptidase 2 (Homo sapiens, UniProt Q9UHL4). Nature of the experiment: Inhibition of recombinant human DPP2. An outline of the steps:
as §1

For a further experiment, the target named is T1, Prolyl endopeptidase FAP (Homo sapiens, UniProt Q12884).
T1 sequence (Q12884 whole entry): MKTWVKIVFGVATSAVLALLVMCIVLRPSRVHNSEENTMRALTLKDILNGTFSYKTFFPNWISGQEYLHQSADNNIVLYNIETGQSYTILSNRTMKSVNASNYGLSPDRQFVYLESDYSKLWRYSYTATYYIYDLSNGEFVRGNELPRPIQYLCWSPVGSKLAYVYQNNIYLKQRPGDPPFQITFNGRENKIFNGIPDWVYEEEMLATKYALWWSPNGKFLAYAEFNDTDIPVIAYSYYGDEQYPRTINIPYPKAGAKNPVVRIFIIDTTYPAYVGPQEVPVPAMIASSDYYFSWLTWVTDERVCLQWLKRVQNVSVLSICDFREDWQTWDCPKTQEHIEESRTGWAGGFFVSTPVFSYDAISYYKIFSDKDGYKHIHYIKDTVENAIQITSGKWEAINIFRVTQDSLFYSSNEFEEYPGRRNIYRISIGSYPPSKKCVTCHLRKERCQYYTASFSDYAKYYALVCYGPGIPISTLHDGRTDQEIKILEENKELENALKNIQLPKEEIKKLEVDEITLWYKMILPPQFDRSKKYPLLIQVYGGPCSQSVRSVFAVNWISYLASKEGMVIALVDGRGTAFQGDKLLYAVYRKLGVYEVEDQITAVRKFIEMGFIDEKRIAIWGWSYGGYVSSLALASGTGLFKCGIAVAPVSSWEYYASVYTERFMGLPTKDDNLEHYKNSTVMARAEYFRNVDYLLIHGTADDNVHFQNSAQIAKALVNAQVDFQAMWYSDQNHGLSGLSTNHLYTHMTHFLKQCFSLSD
Nature of the experiment: Inhibition of recombinant human FAP. The gist of the method: as §1

A further experiment concerns the target T2, Prolyl endopeptidase (Homo sapiens, UniProt P48147).
T2 sequence (P48147 whole entry): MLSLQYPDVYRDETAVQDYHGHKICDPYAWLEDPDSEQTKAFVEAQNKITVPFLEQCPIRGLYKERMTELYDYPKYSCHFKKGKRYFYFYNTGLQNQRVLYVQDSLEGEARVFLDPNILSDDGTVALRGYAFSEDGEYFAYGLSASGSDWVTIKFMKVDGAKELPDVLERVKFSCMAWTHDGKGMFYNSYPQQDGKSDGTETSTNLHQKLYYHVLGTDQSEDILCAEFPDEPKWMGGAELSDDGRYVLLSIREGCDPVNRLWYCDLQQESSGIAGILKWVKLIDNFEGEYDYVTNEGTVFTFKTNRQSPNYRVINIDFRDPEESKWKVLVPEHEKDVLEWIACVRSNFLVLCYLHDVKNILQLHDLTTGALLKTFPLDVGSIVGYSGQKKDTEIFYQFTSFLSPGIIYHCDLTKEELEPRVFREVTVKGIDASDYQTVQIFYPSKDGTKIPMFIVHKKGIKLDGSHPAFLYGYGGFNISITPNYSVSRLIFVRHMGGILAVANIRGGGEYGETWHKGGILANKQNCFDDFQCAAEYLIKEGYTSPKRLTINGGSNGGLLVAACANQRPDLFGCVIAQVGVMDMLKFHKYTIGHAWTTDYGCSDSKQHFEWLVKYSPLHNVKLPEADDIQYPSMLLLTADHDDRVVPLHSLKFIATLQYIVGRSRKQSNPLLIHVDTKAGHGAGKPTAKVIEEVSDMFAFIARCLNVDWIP
Nature of the experiment: Inhibition of recombinant human PREP. The gist of the method: as §1

The species entered for experiment [1] is Homo sapiens. Nature of the experiment: Selectivity index, ratio of IC50 for inhibition of human DPP8 expressed in baculovirus using Ala-Pro-7-amino-4-trifluormethylcoumarin as substrate to IC50 for inhibition of human DPP9 expressed in baculovirus using Gly-Pro-AMC as substrate. An outline of the steps:
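Ratio of IC50 against recombinant human DPP8 to IC50 against recombinant human DPP9, i.e. IC50(DPP8)/IC50(DPP9). Each IC50 is the mean of 3 independent measurements ± standard deviation.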

The species named for experiment [2] is Homo sapiens. Put plainly: Selectivity index, ratio of IC50 for inhibition of human DPP8 expressed in baculovirus-infected Sf9 cells to IC50 for inhibition of human DPP9. The gist of the method:
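Selectivity is computed as IC50(DPP8)/IC50(DPP9). Each IC50 was measured against recombinant human DPP8 or DPP9 and is the mean of three independent measurements ± standard deviation.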

Dipeptidyl peptidase 4, sequence (P27487 whole entry): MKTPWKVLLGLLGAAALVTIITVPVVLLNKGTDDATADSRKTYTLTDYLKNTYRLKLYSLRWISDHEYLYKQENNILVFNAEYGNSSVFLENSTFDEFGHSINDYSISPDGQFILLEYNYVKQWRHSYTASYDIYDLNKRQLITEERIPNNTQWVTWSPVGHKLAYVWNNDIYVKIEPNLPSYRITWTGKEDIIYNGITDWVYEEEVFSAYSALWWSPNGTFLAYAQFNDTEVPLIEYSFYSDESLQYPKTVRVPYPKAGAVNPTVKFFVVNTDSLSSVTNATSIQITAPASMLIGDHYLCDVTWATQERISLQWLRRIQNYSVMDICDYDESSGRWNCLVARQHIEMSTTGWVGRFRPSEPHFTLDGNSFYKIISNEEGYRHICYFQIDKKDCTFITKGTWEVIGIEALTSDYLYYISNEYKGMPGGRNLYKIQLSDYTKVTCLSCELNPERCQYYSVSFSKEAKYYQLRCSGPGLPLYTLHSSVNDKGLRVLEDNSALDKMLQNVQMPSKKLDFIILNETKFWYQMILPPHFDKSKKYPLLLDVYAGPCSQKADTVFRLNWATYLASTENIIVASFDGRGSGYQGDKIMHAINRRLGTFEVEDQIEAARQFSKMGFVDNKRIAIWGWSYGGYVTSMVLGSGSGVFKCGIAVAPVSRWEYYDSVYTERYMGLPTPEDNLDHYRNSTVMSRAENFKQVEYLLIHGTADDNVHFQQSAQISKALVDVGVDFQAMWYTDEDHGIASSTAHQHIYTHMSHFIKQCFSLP

For `CN(C)c1cccc2c(S(=O)(=O)NCCOCCOC(=O)NC34CC5CC(CC(NCC(=O)N6Cc7cc(F)c(F)cc7C6)(C5)C3)C4)cccc12`, the IC50 at Dipeptidyl peptidase 4 is greater than 10 µM; at Dipeptidyl peptidase 2, greater than 5 µM; on Prolyl endopeptidase FAP, greater than 10 µM; at Prolyl endopeptidase it was greater than 10 µM.
Take `O=C(CCCCC1SCC2NC(=O)NC21)NCCOCCOCCNC(=O)NC12CC3CC(CC(NCC(=O)N4Cc5ccc(F)cc5C4)(C3)C1)C2` (stereo unspecified): the IC50 is greater than 10 µM at Dipeptidyl peptidase 4, greater than 5 µM on Dipeptidyl peptidase 2, greater than 10 µM at Prolyl endopeptidase FAP and greater than 10 µM on Prolyl endopeptidase.
Consider `O=C(CCCCC1SCC2NC(=O)NC21)NCCOCCNC(=O)NC12CC3CC(CC(NCC(=O)N4Cc5cc(F)c(F)cc5C4)(C3)C1)C2` (stereo unspecified), for which the IC50 was greater than 10 µM at Dipeptidyl peptidase 4, greater than 5 µM at Dipeptidyl peptidase 2, greater than 10 µM at Prolyl endopeptidase FAP and greater than 10 µM at Prolyl endopeptidase.
`CN(C)c1cccc2c(S(=O)(=O)NCCOCCOC(=O)NC34CC5CC(CC(NCC(=O)N6Cc7ccc(F)cc7C6)(C5)C3)C4)cccc12`: the IC50 is greater than 10 µM at Dipeptidyl peptidase 4, greater than 5 µM on Dipeptidyl peptidase 2, greater than 10 µM at Prolyl endopeptidase FAP and greater than 10 µM on Prolyl endopeptidase.
As for `CC[N+]1=C(/C=C/C=C2/N(CCCCCC(=O)NC34CC5CC(CC(NCC(=O)N6Cc7cc(F)c(F)cc7C6)(C5)C3)C4)c3ccc(S(=O)(=O)O)cc3C2(C)C)C(C)(C)c2cc(S(=O)(=O)[O-])ccc21`, the IC50 is greater than 10 µM against Dipeptidyl peptidase 4, greater than 5 µM on Dipeptidyl peptidase 2, greater than 10 µM at Prolyl endopeptidase FAP and greater than 10 µM at Prolyl endopeptidase.
Consider `O=C(NC12CC3CC(CC(NCC(=O)N4Cc5ccc(F)cc5C4)(C3)C1)C2)OCCOCCNc1ccc([N+](=O)[O-])c2nonc12`, for which the IC50 on Dipeptidyl peptidase 4 was 0.44 µM; on Dipeptidyl peptidase 2 it was greater than 5 µM; on Prolyl endopeptidase FAP, greater than 10 µM; at Prolyl endopeptidase it was greater than 10 µM.
Take `O=C(CCCCC1SCC2NC(=O)NC21)NCCOCCOC(=O)NC12CC3CC(CC(NCC(=O)N4Cc5ccc(F)cc5C4)(C3)C1)C2` (stereo unspecified): the IC50 at Dipeptidyl peptidase 4 is greater than 10 µM; at Dipeptidyl peptidase 2 it was greater than 5 µM; on Prolyl endopeptidase FAP, greater than 10 µM; at Prolyl endopeptidase, greater than 10 µM.
Regarding `O=C(CCCCC1SCC2NC(=O)NC21)NCCOCCNC(=O)NC12CC3CC(CC(NCC(=O)N4Cc5ccc(F)cc5C4)(C3)C1)C2` (stereo unspecified), the IC50 against Dipeptidyl peptidase 4 is greater than 10 µM; on Dipeptidyl peptidase 2, greater than 5 µM; at Prolyl endopeptidase FAP, greater than 10 µM; at Prolyl endopeptidase, greater than 10 µM.
With `CC(C)[C@H](N)C(=O)N1CCC[C@H]1B(O)O`, the Ratio IC50 in the experiment listed under Homo sapiens [1] was 3.
For the compound `O=C(NC12CC3CC(CC(NCC(=O)N4Cc5cc(F)c(F)cc5C4)(C3)C1)C2)OCCOCCNc1ccc([N+](=O)[O-])c2nonc12`, the half-inhibitory concentration (IC50) was 1.7 µM against Dipeptidyl peptidase 4, greater than 5 µM at Dipeptidyl peptidase 2, greater than 10 µM at Prolyl endopeptidase FAP and greater than 10 µM on Prolyl endopeptidase.
Consider `O=C(CCCCC1SCC2NC(=O)NC21)NCCOCCOC(=O)NC12CC3CC(CC(NCC(=O)N4Cc5cc(F)c(F)cc5C4)(C3)C1)C2` (stereo unspecified), for which the IC50 against Dipeptidyl peptidase 4 is greater than 10 µM; at Dipeptidyl peptidase 2, greater than 5 µM; at Prolyl endopeptidase FAP it was greater than 10 µM; on Prolyl endopeptidase, greater than 10 µM.
As for `O=C(CCCCC1SCC2NC(=O)NC21)NCCOCCOCCNC(=O)NC12CC3CC(CC(NCC(=O)N4Cc5cc(F)c(F)cc5C4)(C3)C1)C2` (stereo unspecified), the 50% inhibitory concentration (IC50) was greater than 10 µM on Dipeptidyl peptidase 4, greater than 5 µM on Dipeptidyl peptidase 2, greater than 10 µM on Prolyl endopeptidase FAP and greater than 10 µM on Prolyl endopeptidase.
As to `N[C@@H](CC(=O)N1CCN(C(c2ccc(F)cc2)c2ccc(F)cc2)CC1)C(=O)N1Cc2ccccc2C1`, in the experiment listed under Homo sapiens [2], the Ratio IC50 is 4.

What is called IC50 is the concentration at which inhibition is half-maximal.
